Measured values reported in ChEMBL document CHEMBL4715770, “Inhibition of Low Molecular Weight Protein Tyrosine Phosphatase by an Induced-Fit Mechanism” (J Med Chem, 2016).

Legend:
[1] = biological target: T1, Tyrosine-protein phosphatase non-receptor type 2 (Homo sapiens, UniProt P17706); test: Inhibition of His-tagged TC-PTP (unknown origin) expressed in Escherichia coli BL21 cells using para-nitrophenyl phosphate as substrate incubated for 5 to 10 mins by microplate reader based spectrophotometric analysis
T1 sequence (P17706 whole entry): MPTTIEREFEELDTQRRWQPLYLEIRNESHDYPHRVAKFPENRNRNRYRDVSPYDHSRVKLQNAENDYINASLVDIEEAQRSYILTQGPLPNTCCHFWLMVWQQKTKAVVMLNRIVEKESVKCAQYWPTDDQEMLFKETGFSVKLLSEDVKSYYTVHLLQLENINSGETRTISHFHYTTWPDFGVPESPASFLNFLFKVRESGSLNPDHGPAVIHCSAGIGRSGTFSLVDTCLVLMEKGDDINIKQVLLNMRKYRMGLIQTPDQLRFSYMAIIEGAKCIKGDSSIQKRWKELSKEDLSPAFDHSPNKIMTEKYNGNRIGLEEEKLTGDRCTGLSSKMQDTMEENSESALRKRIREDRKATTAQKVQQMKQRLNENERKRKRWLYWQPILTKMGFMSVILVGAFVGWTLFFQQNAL

[2] = biological target: Tyrosine-protein phosphatase non-receptor type 6 (Homo sapiens, UniProt P29350); test: Inhibition of His-tagged SHP1 (unknown origin) expressed in Escherichia coli BL21 cells using para-nitrophenyl phosphate as substrate incubated for 5 to 10 mins by microplate reader based spectrophotometric analysis
Sequence of Tyrosine-protein phosphatase non-receptor type 6 (P29350 whole entry): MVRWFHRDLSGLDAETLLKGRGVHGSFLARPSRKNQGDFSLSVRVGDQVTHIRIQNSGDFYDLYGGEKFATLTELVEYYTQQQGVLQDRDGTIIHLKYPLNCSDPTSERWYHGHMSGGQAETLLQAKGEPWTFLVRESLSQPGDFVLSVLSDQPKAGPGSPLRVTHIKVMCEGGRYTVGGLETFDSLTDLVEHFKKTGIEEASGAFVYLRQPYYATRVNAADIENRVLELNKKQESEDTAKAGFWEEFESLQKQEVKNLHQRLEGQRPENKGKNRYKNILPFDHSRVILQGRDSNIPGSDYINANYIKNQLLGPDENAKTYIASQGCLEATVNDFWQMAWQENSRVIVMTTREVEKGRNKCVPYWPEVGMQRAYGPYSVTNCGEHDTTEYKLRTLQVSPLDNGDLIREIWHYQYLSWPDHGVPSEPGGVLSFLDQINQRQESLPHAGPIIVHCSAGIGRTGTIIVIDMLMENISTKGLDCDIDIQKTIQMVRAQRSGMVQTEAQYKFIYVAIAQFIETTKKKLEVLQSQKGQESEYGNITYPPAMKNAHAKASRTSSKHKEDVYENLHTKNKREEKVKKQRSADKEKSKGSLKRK

[3] = biological target: T2, Tyrosine-protein phosphatase non-receptor type 22 (Homo sapiens, UniProt Q9Y2R2); test: Inhibition of His-tagged LYP (unknown origin) expressed in Escherichia coli BL21 cells using para-nitrophenyl phosphate as substrate incubated for 5 to 10 mins by microplate reader based spectrophotometric analysis
T2 sequence (Q9Y2R2 whole entry): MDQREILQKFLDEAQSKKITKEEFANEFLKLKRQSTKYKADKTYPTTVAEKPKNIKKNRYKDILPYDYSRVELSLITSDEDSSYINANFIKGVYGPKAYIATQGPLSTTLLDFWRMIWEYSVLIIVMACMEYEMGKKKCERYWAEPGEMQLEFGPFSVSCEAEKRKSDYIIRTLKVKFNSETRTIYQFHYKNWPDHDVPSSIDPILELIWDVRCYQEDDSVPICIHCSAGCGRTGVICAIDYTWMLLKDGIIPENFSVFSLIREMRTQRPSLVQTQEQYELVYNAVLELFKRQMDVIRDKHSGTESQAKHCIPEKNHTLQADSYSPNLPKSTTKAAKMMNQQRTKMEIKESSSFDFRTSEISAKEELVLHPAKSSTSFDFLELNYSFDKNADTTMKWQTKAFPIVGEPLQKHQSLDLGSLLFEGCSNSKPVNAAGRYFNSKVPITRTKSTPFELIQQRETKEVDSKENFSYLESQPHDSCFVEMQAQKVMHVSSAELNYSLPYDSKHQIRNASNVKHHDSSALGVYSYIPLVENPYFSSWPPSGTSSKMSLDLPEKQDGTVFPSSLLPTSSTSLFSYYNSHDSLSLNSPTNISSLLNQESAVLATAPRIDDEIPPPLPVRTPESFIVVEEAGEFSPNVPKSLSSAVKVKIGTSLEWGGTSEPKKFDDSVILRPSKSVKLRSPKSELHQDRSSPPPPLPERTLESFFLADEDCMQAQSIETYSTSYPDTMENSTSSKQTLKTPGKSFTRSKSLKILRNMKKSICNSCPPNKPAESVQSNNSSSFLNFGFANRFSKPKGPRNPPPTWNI

[4] = biological target: T3, Tyrosine-protein phosphatase non-receptor type 7 (Homo sapiens, UniProt P35236); test: Inhibition of His-tagged HePTP (unknown origin) expressed in Escherichia coli BL21 cells using para-nitrophenyl phosphate as substrate incubated for 5 to 10 mins by microplate reader based spectrophotometric analysis
T3 sequence (P35236 whole entry): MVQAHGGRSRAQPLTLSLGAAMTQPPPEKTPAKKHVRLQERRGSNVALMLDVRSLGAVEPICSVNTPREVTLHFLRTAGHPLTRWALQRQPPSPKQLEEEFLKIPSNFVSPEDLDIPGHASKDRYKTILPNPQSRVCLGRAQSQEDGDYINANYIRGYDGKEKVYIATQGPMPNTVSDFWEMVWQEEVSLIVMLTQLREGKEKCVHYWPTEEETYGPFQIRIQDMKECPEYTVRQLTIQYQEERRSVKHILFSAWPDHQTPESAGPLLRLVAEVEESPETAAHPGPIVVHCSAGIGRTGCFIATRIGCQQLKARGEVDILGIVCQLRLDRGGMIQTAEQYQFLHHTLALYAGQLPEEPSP

[5] = Inhibition of His-tagged PTP-H1 (unknown origin) expressed in Escherichia coli BL21 cells using para-nitrophenyl phosphate as substrate incubated for 5 to 10 mins by microplate reader based spectrophotometric analysis; set-up: species or system Homo sapiens
Summary of the method: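 Enzyme at 5-20 nM was added to substrate plus a range of inhibitor concentrations and run 5-10 min at room temperature. Quenched with 5N NaOH and p-nitrophenol read at 405 nm (ε 18,000 M-1cm-1), with a no-enzyme background correction. IC50 from curve fitting.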

[6] = biological target: T4, RNA polymerase II subunit A C-terminal domain phosphatase SSU72 (Homo sapiens, UniProt Q9NP77); test: Inhibition of His-tagged SSu72 (unknown origin) expressed in Escherichia coli BL21 cells using para-nitrophenyl phosphate as substrate incubated for 5 to 10 mins by microplate reader based spectrophotometric analysis
T4 sequence (Q9NP77 whole entry): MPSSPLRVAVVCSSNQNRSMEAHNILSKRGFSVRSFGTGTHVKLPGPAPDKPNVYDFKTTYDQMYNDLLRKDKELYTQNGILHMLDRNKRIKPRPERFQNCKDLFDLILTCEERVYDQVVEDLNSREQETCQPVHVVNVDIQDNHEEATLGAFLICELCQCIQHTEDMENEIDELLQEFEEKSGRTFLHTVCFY

[7] = biological target: T5, Serine/threonine-protein phosphatase 5 (Homo sapiens, UniProt P53041); test: Inhibition of His-tagged PP5 (unknown origin) expressed in Escherichia coli BL21 cells using para-nitrophenyl phosphate as substrate incubated for 5 to 10 mins by microplate reader based spectrophotometric analysis
T5 sequence (P53041 whole entry): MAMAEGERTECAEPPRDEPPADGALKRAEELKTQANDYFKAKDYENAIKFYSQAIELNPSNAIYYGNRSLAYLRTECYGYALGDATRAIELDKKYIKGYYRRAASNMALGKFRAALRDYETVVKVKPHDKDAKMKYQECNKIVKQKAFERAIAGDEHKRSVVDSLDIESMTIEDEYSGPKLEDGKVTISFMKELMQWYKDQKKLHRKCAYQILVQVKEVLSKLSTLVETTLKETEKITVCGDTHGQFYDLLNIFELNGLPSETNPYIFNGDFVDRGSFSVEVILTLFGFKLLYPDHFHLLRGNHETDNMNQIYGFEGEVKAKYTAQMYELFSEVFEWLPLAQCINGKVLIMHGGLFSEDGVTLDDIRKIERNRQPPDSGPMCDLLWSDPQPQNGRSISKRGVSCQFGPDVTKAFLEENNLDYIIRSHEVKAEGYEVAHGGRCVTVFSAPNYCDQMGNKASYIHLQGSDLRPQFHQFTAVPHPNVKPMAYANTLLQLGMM

Row | SMILES | IC50 [1] | IC50 [2] | IC50 [3] | IC50 [4] | IC50 [5] | IC50 [6] | IC50 [7]
1 | O=C(Nc1ccc(-n2ccnc2)cc1)C(c1ccccc1)S(=O)(=O)O (stereo not drawn) | > 100 µM | > 100 µM | > 100 µM | > 100 µM | > 100 µM | > 100 µM | > 100 µM
2 | Cc1c(Br)cc(NC(=O)C(c2ccccc2)S(=O)(=O)O)cc1Br (stereo not drawn) | > 200 µM | > 200 µM | > 200 µM | > 200 µM | > 200 µM | > 200 µM | > 200 µM
3 | O=C(Nc1ccc(OCc2ccccc2)c(Cl)c1)C(c1ccccc1)S(=O)(=O)O (stereo not drawn) | > 200 µM | > 200 µM |  | > 200 µM | > 200 µM |  | > 200 µM
4 | O=C(Nc1cc(C(F)(F)F)cc(C(F)(F)F)c1)C(c1ccccc1)S(=O)(=O)O (stereo not drawn) | > 200 µM | > 200 µM | > 200 µM | 94 µM | > 200 µM | 83 µM | > 200 µM
5 | O=C(Nc1nc2ccc([N+](=O)[O-])cc2s1)C(c1ccccc1)S(=O)(=O)O (stereo not drawn) | > 100 µM | > 100 µM | > 100 µM | > 100 µM | > 100 µM | > 100 µM | > 100 µM
